Here are results for 9 compounds from ChEMBL document CHEMBL4251707, “Stereochemical Structure Activity Relationship Studies (S-SAR) of Tetrahydrolipstatin” (ACS Med Chem Lett, 2018).

Some results are limits rather than exact numbers.

Assay type in all cases: cell-based
In one assay the test system is NCI-H460. The assay can be described thus: Cytotoxicity against human H460 cells assessed as reduction in cell viability after 72 hrs by MTT assay. The following applies: NCI-H460, 72 h. An outline of the steps:
(§1)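 Cells plated at 5 × 10^3 cell/well and grown 12 to 16 h, then exposed to compound for 72 h over 0.1 nM to 100 μM, with untreated wells as controls. Viability was read by MTT as absorbance at 570 nm.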
On the technique in general: Formazan colour is commonly taken as a measure of viable cells.

Assay [1] deals with MDA-MB-231. The assay can be described thus: Cytotoxicity against human MDA-MB-231 cells assessed as reduction in cell viability after 72 hrs by MTT assay. The following applies: MDA-MB-231, 72 h. Put shortly: as §1
In another assay the test system is MCF7. The assay can be described thus: Cytotoxicity against human MCF7 cells assessed as reduction in cell viability after 72 hrs by MTT assay. The conditions noted are these: MCF7, 72 h. An outline of the steps:
as §1

For assay [2], the system named is MDA-MB-231. The assay can be described thus: Cytotoxicity against human MDA-MB-231 cells assessed as reduction in cell viability.

For orientation: IC50 means the midpoint of a concentration-inhibition curve.

For `CCCCCCCCCCC[C@H](C[C@H]1OC(=O)[C@@H]1CCCCCC)OC(=O)[C@H](CC(C)C)NC=O`, the IC50 in the assay on NCI-H460, with MDA-MB-231 [1] and with MCF7 was more than 100 µM throughout.

As to `CCCCCCCCCCC[C@H](C[C@H]1OC(=O)[C@@H]1CCCCCC)OC(=O)[C@@H](CC(C)C)NC=O`, the IC50 with NCI-H460, with MDA-MB-231 [1] and with MCF7 was more than 100 µM in each case.

As to `CCCCCCCCCCC[C@@H](C[C@@H]1OC(=O)[C@H]1CCCCCC)OC(=O)[C@H](CC(C)C)NC=O` [ORLISTAT], the IC50 in the assay with NCI-H460 is more than 100 µM; in the assay with MDA-MB-231 [1] it was more than 100 µM; in the assay with MCF7, more than 100 µM; in the assay on MDA-MB-231 [2], 13 µM.

Turning to `CCCCCCCCCCC[C@@H](C[C@H]1OC(=O)[C@@H]1CCCCCC)OC(=O)[C@@H](CC(C)C)NC=O`, the IC50 in the assay on NCI-H460, in the assay with MDA-MB-231 [1] and in the assay on MCF7 was more than 100 µM throughout.

Turning to `CCCCCCCCCCC[C@H](C[C@@H]1OC(=O)[C@H]1CCCCCC)OC(=O)[C@H](CC(C)C)NC=O`, the IC50 in the assay with NCI-H460, in the assay on MDA-MB-231 [1] and in the assay with MCF7 was more than 100 µM throughout.

As to `CCCCCCCCCCC[C@@H](C[C@H]1OC(=O)[C@@H]1CCCCCC)OC(=O)[C@H](CC(C)C)NC=O`, the IC50 with NCI-H460, in the assay with MDA-MB-231 [1] and with MCF7 was more than 100 µM throughout.

With `CCCCCCCCCCC[C@H](C[C@@H]1OC(=O)[C@H]1CCCCCC)OC(=O)[C@@H](CC(C)C)NC=O`, the IC50 in the assay with NCI-H460, in the assay with MDA-MB-231 [1] and in the assay on MCF7 was more than 100 µM each time.

For the compound `CC[C@@]1(O)C(=O)OCc2c1cc1n(c2=O)Cc2cc3ccccc3nc2-1` [CAMPTOTHECIN], the figures for the IC50 in the assay with NCI-H460, in the assay on MDA-MB-231 [1] and in the assay with MCF7 were 0.11 µM, 0.54 µM and 0.16 µM, respectively.

Take `CCCCCCCCCCC[C@@H](C[C@@H]1OC(=O)[C@H]1CCCCCC)OC(=O)[C@@H](CC(C)C)NC=O`: the IC50 in the assay on NCI-H460, with MDA-MB-231 [1] and with MCF7 was more than 100 µM in each case.
